Measurements gathered from unrelated publications.
Lines come from different studies, so protocols differ.
Target: Myosin light chain kinase 2, skeletal/cardiac muscle (MYLK2, Homo sapiens, UniProt Q9H1R3)

Compound	assay	conditions	quantity	value
Cc1ccc(NC(=O)c2ccc(CN3CCN(C)CC3)cc2)cc1Nc1nc(-c2cccnc2)cs1	cell-free assay	0.5 µM	remaining signal	98.7%
C=CC(=O)Nc1cc(Nc2nccc(Nc3cc(Cl)c(F)cc3C(C)(C)O)n2)c(OC)cc1N1CC[C@@H](N(C)C)C1	enzyme activity, inhibitor	1 µM	inhibition	-9%
O=C(Nc1cnn(-c2csc(C(=O)NC3COC3)c2)c1)Nc1ccccc1Cl	enzyme activity, inhibitor	5 µM	remaining activity	89.9%
CNC(=O)c1ccc(Nc2ncc(C(F)(F)F)c(NCc3nccnc3N(C)S(C)(=O)=O)n2)cc1	cell-free assay, competition with immobilised ligand	0.1 µM	remaining binding	63%
Cc1cnc(NC2CCOCC2)nc1-n1cnc(C(=O)NC(CN)c2cc(F)cc(Cl)c2)c1 (stereo not shown)	enzyme activity, inhibitor, radiometric	1 µM	remaining activity	95%
COc1cc(Cl)c(C(=O)N[C@@H](CN[C@H]2CC[C@@H](N)CC2)Cc2ccc(C#N)cc2)cc1-c1ccc(CN[C@H](C)c2ccc(C)cc2)o1	enzyme activity, inhibitor	1 µM	remaining activity	99%
CC(C)(C)c1nc2c(s1)c1nc(N)ncc1c1ccc(NS(=O)(=O)c3c(F)cccc3F)c(F)c12	enzyme activity, inhibitor, radiometric	1 µM	remaining activity	113%
Nc1ncnc2occ(-c3ccc(NC(=O)Nc4cc(C(F)(F)F)ccc4F)cc3)c12	enzyme activity, inhibitor	20 µM	remaining activity	1.4%
N#CCCc1ccc2c(c1)-c1[nH]c3ccc([N+](=O)[O-])cc3c1CC(=O)N2	cell-free assay	0.5 µM	remaining signal	93.9%
CS(=O)(=O)NCC[C@H](NC(=O)c1cncc2c1cnn2-c1ccc(F)cc1)c1ccnc(S(C)(=O)=O)c1	cell-free assay, competition with immobilised ligand	1 µM	remaining binding	93%
CNC(=O)c1cc(Oc2ccc(NC(=O)Nc3ccc(Cl)c(C(F)(F)F)c3)cc2)ccn1	enzyme activity, inhibitor	0.3 µM	inhibition	4%
C[C@H](c1ccnc(Nc2nc3ccc(-c4cc(N(C)C)ncn4)cc3[nH]2)c1)N1CCN(C(=O)CC(F)(F)F)CC1	cell-free assay, competition with immobilised ligand	0.1 µM	remaining binding	92%
CCN(CC)CCNC(=O)c1c(C)[nH]c(/C=C2\C(=O)Nc3ccc(F)cc32)c1C	enzyme activity, inhibitor	10 µM	inhibition	92%
CN(C)C(=O)Cn1cc(-c2nc([C@@](C)(c3ccc(-c4cnc(N)nc4)cc3)C3CC3)no2)cn1	cell-free assay, competition with immobilised ligand	1 µM	remaining binding	100%
COc1cc2ncnc(Nc3ccc(Oc4ccccc4)c(C)c3C)c2cc1OC	enzyme activity, inhibitor	1 µM	inhibition	-5%
Cn1nc(C(F)(F)F)cc1-c1cnc(N2CCc3cc(S(=O)(=O)Nc4c(F)cc(Cl)cc4F)cc(N4CCCC4=O)c32)nc1	cell-free assay, competition with immobilised ligand	1 µM	remaining binding	100%
CC/C(=N\NC(=O)NCc1cccc(O)c1)c1ccc(O)c(C)c1O	enzyme activity, inhibitor	0.1 µM	inhibition	6%
Cc1nc(Cc2cccc(C(F)(F)F)c2)sc1-c1ccc(C(N)=O)nc1	cell-free assay, competition with immobilised ligand	1 µM	remaining binding	77%
O=C1Nc2ccc(Cl)cc2C1=Cc1cc(Cl)c(O)c(Cl)c1	cell-free assay	0.5 µM	remaining signal	71.5%
